Assay results reported in ChEMBL document CHEMBL3813598, “Development of hydroxy-based sphingosine kinase inhibitors and anti-inflammation in dextran sodium sulfate induced colitis in mice” (Bioorg Med Chem, 2016).
Activity calls are given as the source filed them. The calls are words filed in the database; no cut-off is given here.

Tests used:
Sphingosine kinase 2 = biological target: T1, Sphingosine kinase 2 (Homo sapiens, UniProt Q9NRA0); experiment: Inhibition of GST-tagged full length human recombinant SPHK2 expressed in baculovirus using sphingosine as substrate preincubated for 10 mins measured after 1 hr by ADP-quest assay
T1 sequence (Q9NRA0 whole entry): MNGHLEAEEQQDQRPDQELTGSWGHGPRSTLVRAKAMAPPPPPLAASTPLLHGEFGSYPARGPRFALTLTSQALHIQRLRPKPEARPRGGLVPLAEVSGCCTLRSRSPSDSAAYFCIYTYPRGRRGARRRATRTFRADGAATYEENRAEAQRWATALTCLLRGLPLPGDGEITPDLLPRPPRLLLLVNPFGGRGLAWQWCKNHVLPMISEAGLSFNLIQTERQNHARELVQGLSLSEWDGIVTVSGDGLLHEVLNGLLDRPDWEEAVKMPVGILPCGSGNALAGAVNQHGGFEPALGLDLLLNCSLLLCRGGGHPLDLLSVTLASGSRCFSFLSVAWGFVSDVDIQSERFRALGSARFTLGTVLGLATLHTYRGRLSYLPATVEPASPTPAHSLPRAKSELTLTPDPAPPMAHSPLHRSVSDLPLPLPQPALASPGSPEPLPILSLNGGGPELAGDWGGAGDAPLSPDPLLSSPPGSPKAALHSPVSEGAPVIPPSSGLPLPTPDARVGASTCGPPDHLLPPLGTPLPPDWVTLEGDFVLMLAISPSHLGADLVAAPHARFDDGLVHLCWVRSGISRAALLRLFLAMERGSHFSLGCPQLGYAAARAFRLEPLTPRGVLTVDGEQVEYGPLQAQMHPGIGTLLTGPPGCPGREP
Summary of the method: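 Human recombinant SphK1 or SphK2 with sphingosine substrate and ATP, tested in 384-well format. Enzyme was preincubated with compound for 10 min, then the reaction ran at 28 °C for 1 h. ADP Quest reagents A and B were added for 30 min at room temperature. Fluorescence was read at Ex 530/Em 590 nm. Values are mean of n = 3 in triplicate.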

Sphingosine kinase 1 = Sphingosine kinase 1 (Homo sapiens, UniProt Q9NYA1); experiment: Inhibition of GST-tagged full length human recombinant SPHK1 expressed in baculovirus using sphingosine as substrate preincubated for 10 mins measured after 1 hr by ADP-quest assay
Mus musculus [1] = experiment: Antiinflammatory activity in DSS- induced C57BL/6 mouse colitis model assessed as colon length at 50 mg/kg, ig after 10 days (reference value: 45.68 +/- 1.34 mm); type: functional
Summary of the method: (§1)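 Female C57BL/6 mice, 6–8 weeks, randomized into five groups. Colitis induced by 2.5% w/v DSS in drinking water for 5 days, then 5 days of normal water. Test agent given ip at 5 or 10 mg/kg, or 5-ASA ig at 50 mg/kg, until study end. Controls were water plus vehicle and DSS plus vehicle. Body weight recorded daily; colon length taken at sacrifice on day 10. Mean ± SD, n = 10.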

Mus musculus [2] = experiment: Antiinflammatory activity in DSS- induced C57BL/6 mouse colon colitis model assessed as mucosal/submucosal lesion at 50 mg/kg, ig after 24 hrs by hematoxylin/eosin staining based assay; type: functional, organism-based
Summary of the method: (§2)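 Colitis induced in female C57BL/6 mice as 2.5% DSS in drinking water for 5 days, then 5 days of water. Dosing ip or 5-ASA ig until sacrifice at day 10. Colons fixed in 10% buffered formalin (pH 7.4) for at least 24 h. Sections scored for cellular infiltration, mucosal lesion and crypt damage to give a histologic score.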

Mus musculus [3] = experiment: Antiinflammatory activity in DSS- induced C57BL/6 mouse colon colitis model assessed as inhibition of IL6 expression at 50 mg/kg, ig after 24 hrs by hematoxylin staining based assay; type: functional, organism-based
Summary of the method: (§3)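 Colons come from the same DSS model, fixed in 10% buffered formalin for at least 24 h. Paraffin sections were deparaffinized. Antigen was retrieved in 10 mM sodium citrate with 0.1% Tween 20 at 100 °C for 20 min. Primary antibody was applied in PBS with 5% BSA and 10% goat serum, then HRP polymer at room temperature for 30 min. Detection was DAB with hematoxylin counterstain. IL-6 and COX-2 positive labeling was counted automatically. Mean ± SD.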

Mus musculus [4] = experiment: Antiinflammatory activity in DSS- induced C57BL/6 mouse colon colitis model assessed as inhibition of COX2 expression at 50 mg/kg, ig after 24 hrs by hematoxylin staining based assay; type: functional, organism-based; summary of the method: as §3
Mus musculus [5] = experiment: Antiinflammatory activity in DSS- induced C57BL/6 mouse colitis model assessed as body weight at 50 mg/kg, ig after 10 days (reference value: 15.69 +/- 0.65 g); type: functional; summary of the method: as §1
Mus musculus [6] = experiment: Antiinflammatory activity in DSS- induced C57BL/6 mouse colitis model assessed as change in body weight at 50 mg/kg, ig after 7 days; type: functional, organism-based; summary of the method: as §1
Mus musculus [7] = experiment: Antiinflammatory activity in DSS- induced C57BL/6 mouse colon colitis model assessed as degeneration/necrosis of crypt cells at 50 mg/kg, ig after 24 hrs by hematoxylin/eosin staining based assay; type: functional, organism-based; summary of the method: as §2
Mus musculus [8] = experiment: Antiinflammatory activity in DSS- induced C57BL/6 mouse colon colitis model assessed as cellular infiltration of mononuclear macrophages/neutrophils at 50 mg/kg, ig after 24 hrs by hematoxylin/eosin staining based assay; type: functional, organism-based; summary of the method: as §2

Chain of Sphingosine kinase 1 (Q9NYA1 whole entry): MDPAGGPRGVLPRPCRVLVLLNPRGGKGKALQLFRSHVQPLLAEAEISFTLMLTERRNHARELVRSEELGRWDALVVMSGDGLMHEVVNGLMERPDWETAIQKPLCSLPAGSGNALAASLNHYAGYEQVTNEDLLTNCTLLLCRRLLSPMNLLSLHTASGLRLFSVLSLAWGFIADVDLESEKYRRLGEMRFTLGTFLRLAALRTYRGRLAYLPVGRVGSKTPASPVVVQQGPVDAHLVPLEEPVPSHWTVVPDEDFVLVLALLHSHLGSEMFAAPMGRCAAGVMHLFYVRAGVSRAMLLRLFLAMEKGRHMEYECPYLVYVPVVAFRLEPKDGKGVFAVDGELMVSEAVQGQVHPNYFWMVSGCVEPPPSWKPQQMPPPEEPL

| Structure (SMILES) | IC50 (Sphingosine kinase 2) [µM] | IC50 (Sphingosine kinase 1) [µM] | other results |
| --- | --- | --- | --- |
| COc1ccccc1COc1cccc(/C=N/NC(=O)c2cc(O)c(O)c(O)c2)c1 | 19.5 | 20.5 | – |
| COc1cccc(COc2ccc(/C=N/NC(=O)c3cc(O)cc(O)c3)cc2)c1 | > 100 | > 100 | – |
| N#Cc1cccc(COc2cccc(/C=N/NC(=O)c3cc(O)c(O)c(O)c3)c2)c1 | > 100 | 85.3 | – |
| O=C(N/N=C/c1ccc(OCc2ccccc2C(F)(F)F)cc1)c1cccc(O)c1 | > 100 | > 100 | – |
| O=C(N/N=C/c1cccc(OCc2cccc(Cl)c2)c1)c1cc(O)c(O)c(O)c1 | 67.4 | > 100 | – |
| O=C(N/N=C/c1cccc(OCc2cccc(C(F)(F)F)c2)c1)c1cc(O)c(O)c(O)c1 | > 100 | > 100 | – |
| Cc1cccc(COc2cccc(/C=N/NC(=O)c3cc(O)c(O)c(O)c3)c2)c1 | 78.7 | 52.1 | – |
| COc1cccc(COc2ccc(/C=N/NC(=O)c3ccc(O)c(O)c3)cc2)c1 | 10.1 | 25.3 | – |
| O=C(N/N=C/c1cccc(OCc2ccccc2F)c1)c1cc(O)c(O)c(O)c1 | 98.9 | > 100 | – |
| O=C(N/N=C/c1cccc(OCc2ccccc2Cl)c1)c1cc(O)c(O)c(O)c1 | 58.8 | 36.8 | – |
| O=C(N/N=C/c1ccc(OCc2cccc(C(F)(F)F)c2)cc1)c1cc(O)c(O)c(O)c1 | 23.8 | 54.7 | – |
| O=C(N/N=C/c1cccc(OCc2ccc(Cl)cc2)c1)c1cc(O)c(O)c(O)c1 | 61.2 | > 100 | – |
| COc1cccc(COc2ccc(/C=N/NC(=O)c3cccc(O)c3)cc2)c1 | > 100 | > 100 | – |
| COc1ccc(COc2ccc(/C=N/NC(=O)c3cc(O)c(O)c(O)c3)cc2)cc1 | > 100 | > 100 | – |
| CC(C)(C)c1ccc(COc2ccc(/C=N/NC(=O)c3cc(O)c(O)c(O)c3)cc2)cc1 | 43.3 | 40.5 | – |
| O=C(N/N=C/c1cccc(OCc2ccccc2)c1)c1ccc2[nH]cnc2c1 | > 100 | > 100 | – |
| N#Cc1ccccc1COc1ccc(/C=N/NC(=O)c2cc(O)c(O)c(O)c2)cc1 | 44.5 | > 100 | – |
| N#Cc1ccc(COc2cccc(/C=N/NC(=O)c3cc(O)c(O)c(O)c3)c2)cc1 | 35.1 | 69.4 | – |
| Nc1ccc(O)c(C(=O)O)c1 [MESALAMINE] | – | – | Activity (Mus musculus [1]): 53.4 mm; Activity (Mus musculus [2]): Active; inhibition (Mus musculus [3]): Active; inhibition (Mus musculus [4]): Active; Activity (Mus musculus [5]): 18.32 g; Activity (Mus musculus [6]): inactive; Activity (Mus musculus [7]): Active; Activity (Mus musculus [8]): Active |
| Cc1ccc(COc2ccc(/C=N/NC(=O)c3cc(O)c(O)c(O)c3)cc2)cc1 | 44.5 | 32.7 | – |
| COc1cccc(COc2cccc(/C=N/NC(=O)c3cc(O)c(O)c(O)c3)c2)c1 | 8.7 | 8.57 | – |
| COc1cccc(COc2cccc(/C=N/NC(=O)c3cccc(O)c3)c2)c1 | > 100 | > 100 | – |
| O=C(N/N=C/c1cccc(OCc2ccccc2C(F)(F)F)c1)c1cc(O)c(O)c(O)c1 | 16.3 | 19.6 | – |
| O=C(N/N=C/c1ccc(OCc2ccccc2C(F)(F)F)cc1)c1ccc(O)c(O)c1 | 11.4 | 16.5 | – |
| O=C(N/N=C/c1cccc(OCc2ccccc2C(F)(F)F)c1)c1ccc(O)cc1 | > 100 | > 100 | – |
| CC(C)(C)c1ccc(COc2cccc(/C=N/NC(=O)c3cc(O)c(O)c(O)c3)c2)cc1 | 62.2 | 35.2 | – |
| O=C(N/N=C/c1ccc(OCc2ccc3ccccc3c2)cc1)c1cc(O)c(O)c(O)c1 | 30.2 | 20.6 | – |
